From ChEMBL document CHEMBL4011642, “Potent, Selective, and Cell Active Protein Arginine Methyltransferase 5 (PRMT5) Inhibitor Developed by Structure-Based Virtual Screening and Hit Optimization” (J Med Chem, 2017)
Activity calls are given as the source filed them. The calls are words filed in the database; no cut-off is given here.

How the values were obtained:
PRMT5/MEP50 complex [1] = target: T1, PRMT5/MEP50 complex (Homo sapiens, UniProt O14744); experiment: Inhibition of recombinant human N-terminal FLAG-tagged PRMT5 (2 to end residues) /human N-terminal His-tagged MEP50 (2 to end residues) expressed in HEK293F cells using histone H4 as substrate preincubated for 15 mins followed by substrate/S-adenosyl methionine addition measured after 60 mins by alpha LISA assay; design: species or system HEK293
T1 sequence (O14744 whole entry): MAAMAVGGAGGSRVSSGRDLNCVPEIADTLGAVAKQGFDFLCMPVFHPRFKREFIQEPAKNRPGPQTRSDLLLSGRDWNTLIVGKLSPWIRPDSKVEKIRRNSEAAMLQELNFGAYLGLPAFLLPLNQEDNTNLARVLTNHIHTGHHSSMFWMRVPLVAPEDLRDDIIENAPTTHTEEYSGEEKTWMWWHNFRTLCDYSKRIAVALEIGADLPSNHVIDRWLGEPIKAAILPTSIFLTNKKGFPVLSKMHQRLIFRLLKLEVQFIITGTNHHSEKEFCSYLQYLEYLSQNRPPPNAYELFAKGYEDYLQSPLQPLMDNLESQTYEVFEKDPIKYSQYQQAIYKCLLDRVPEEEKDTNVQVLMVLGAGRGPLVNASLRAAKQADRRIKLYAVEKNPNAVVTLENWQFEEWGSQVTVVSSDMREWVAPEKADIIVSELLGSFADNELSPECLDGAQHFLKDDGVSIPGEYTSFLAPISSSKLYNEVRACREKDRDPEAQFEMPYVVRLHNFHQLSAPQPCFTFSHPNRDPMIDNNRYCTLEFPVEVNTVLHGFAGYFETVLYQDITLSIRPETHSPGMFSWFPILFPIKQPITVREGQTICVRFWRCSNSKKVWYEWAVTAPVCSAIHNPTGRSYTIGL
T1 sequence (Q9BQA1 whole entry, further chain): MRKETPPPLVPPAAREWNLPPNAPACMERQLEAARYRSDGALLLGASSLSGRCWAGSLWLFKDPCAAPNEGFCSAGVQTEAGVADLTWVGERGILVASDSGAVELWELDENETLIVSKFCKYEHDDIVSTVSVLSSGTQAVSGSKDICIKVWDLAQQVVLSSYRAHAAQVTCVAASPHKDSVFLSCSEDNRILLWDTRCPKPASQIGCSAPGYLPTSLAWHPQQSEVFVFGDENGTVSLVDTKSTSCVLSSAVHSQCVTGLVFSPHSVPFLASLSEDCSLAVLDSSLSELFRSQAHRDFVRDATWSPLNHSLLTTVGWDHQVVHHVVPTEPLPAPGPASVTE

PRMT5/MEP50 complex [2] = target: T1, PRMT5/MEP50 complex; experiment: Inhibition of recombinant human N-terminal FLAG-tagged PRMT5 (2 to end residues)/human N-terminal His-tagged MEP50 (2 to end residues) expressed in HEK293F cells using histone H4 as substrate in presence of [3H]-SAM after 60 mins by chemiluminescent assay; assay type: cell-based, HEK293; details: in the assay text read “radioactive methylation assay” for “chemiluminescent assay”
In short: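 PRMT5/MEP50 complex in modified Tris buffer with 3-fold diluted compound (1% DMSO final) preincubated 15 min at RT. Substrate added and reaction started with [3H]-SAM; 60 min at RT, stopped with cold SAM. Transferred to Flashplate, washed, counted on MicroBeta.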

HUVEC = experiment: Cytotoxicity against human HUVEC assessed as cell growth inhibition after 8 days by Cell Titer-Glo assay; assay type: cell-based; details: 192 h
In short: (§1)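 Normal cells (HUVEC from ATCC; RCTEC) grown in RPMI1640 with 10% FBS and 1% penicillin/streptomycin, 5% CO2, 37 °C. Seeded at 0.5–1 × 10^5 cells/well; compound (0–100 μM) added after 6 h. Cells counted and replated with fresh medium and compound every 4 days over 8 days. Viability by CellTiter-Glo luminescence; concentration–response curves fitted at each time point.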

MV4-11 [3] = experiment: Cytotoxicity against human MV411 cells assessed as cell growth inhibition after 12 days by Cell Titer-Glo assay; details: MV4-11, 288 h
JeKo-1 = experiment: Cytotoxicity against human JeKo1 cells assessed as cell growth inhibition after 12 days by Cell Titer-Glo assay; assay type: functional, cell-based; details: JeKo-1, 288 h
In short: (§2)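 Cancer lines grown in RPMI1640 with 10% FBS and 1% penicillin/streptomycin, 5% CO2, 37 °C. Seeded at 0.5–1 × 10^5 cells/well; compound (0–100 μM) added after 6 h. Counted and replated at equal numbers with fresh medium and compound every 4 days, up to 12 days. Viable cells by CellTiter-Glo luminescence; concentration–response curves fitted at each time point.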

Z-138 = experiment: Cytotoxicity against human Z138 cells assessed as cell growth inhibition after 12 days by Cell Titer-Glo assay; assay type: functional, cell-based; details: Z-138, 288 h; in short: as §2
[4] = Cytotoxicity against human RCTEC assessed as cell growth inhibition after 8 days by Cell Titer-Glo assay; assay type: cell-based; details: 192 h; in short: as §1
MV4-11 [5] = experiment: Cytotoxicity against human MV411 cells assessed as cell growth inhibition after 4 days by Cell Titer-Glo assay; assay type: functional, cell-based; details: MV4-11, 96 h; in short: as §2
MV4-11 [6] = experiment: Cytotoxicity against human MV411 cells assessed as cell growth inhibition after 8 days by Cell Titer-Glo assay; assay type: functional, cell-based; details: MV4-11, 192 h; in short: as §2
[7] = target: Protein arginine N-methyltransferase 5 (Homo sapiens) (UniProt O14744); experiment: Inhibition of PRMT5 in human MV411 cells assessed as downregulation of SmD3 after 6 days by Western blot analysis; assay type: cell-based
Sequence of Protein arginine N-methyltransferase 5 (Homo sapiens) (O14744 whole entry): as the sequence (O14744 whole entry) above
In short: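 MV4-11 cells treated with compound over a 0–20 μM titration for 6 days. Whole-cell lysates run on 4–12% SDS-PAGE, transferred to nitrocellulose, blocked in 5% milk. Probed overnight at 4 °C with anti-symmetric dimethylarginine (SDMA) and GAPDH antibodies, then HRP secondary. SmD3-colocalizing band assessed.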

[8] = target: T2, PRMT5/MEP50 complex (Homo sapiens) (UniProt O14744+Q9BQA1); experiment: (§3) Competitive inhibition of recombinant human N-terminal FLAG-tagged PRMT5 (2 to end residues) /human N-terminal His-tagged MEP50 (2 to end residues) expressed in HEK293F cells using peptide substrate preincubated for 15 mins followed by substrate/[3H]-SAM addition measured after 60 mins under varying concentration of SAM; assay type: cell-based
In short: (§4)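 Mechanism study in modified Tris buffer. PRMT5/MEP50 preincubated 15 min at RT with serially diluted compound (1% DMSO final), then peptide added and reaction started with [3H]-SAM. For the SAM study, [3H]-SAM was set at 7 concentrations with fixed peptide. For the peptide study, peptide was set at 7 concentrations with fixed SAM. Run 60 min at RT, stopped with cold SAM, Flashplate capture, MicroBeta counting.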

[9] = target: T2, PRMT5/MEP50 complex (Homo sapiens); experiment: as §3, with “Non-competitive inhibition” for “Competitive inhibition”, “of peptide” for “of SAM”; assay type: cell-based; in short: as §4
KOPN-8 = experiment: Cytotoxicity against human KOPN8 cells assessed as cell growth inhibition after 12 days by Cell Titer-Glo assay; details: KOPN-8, 288 h
[10] = target: T2, PRMT5/MEP50 complex (Homo sapiens); experiment: as §3, with “of peptide” for “of SAM”; assay type: cell-based; in short: as §4
[11] = target: T2, PRMT5/MEP50 complex (Homo sapiens); experiment: as §3, with “Uncompetitive” for “Competitive”; assay type: cell-based; in short: as §4

| IC50 (PRMT5/MEP50 complex [1]) [µM] | Structure (SMILES) | further results |
| --- | --- | --- |
| > 200 | CNC(=O)c1ccccc1NC(=O)CSc1nc2cc(OC)ccc2[nH]1 |  |
| 27 | COc1ccc(C(=O)NC2C=NCS2)c(OC)c1 (stereo not drawn) |  |
| 18 | OCCNCc1c(OCc2ccccc2F)ccc2ccccc12 | IC50 (PRMT5/MEP50 complex [2]): 172 µM |
| 47 | COc1ccc2[nH]c(SCC(=O)Nc3ccccc3Cl)nc2c1 |  |
| > 100 | COC(=O)c1ccccc1NC(=O)CSc1nc2c(C)cccc2[nH]1 |  |
| > 200 | COc1ccc2[nH]c(SCC(=O)Nc3ccccc3C)nc2c1 |  |
| 0.33 | COC(=O)c1ccccc1NC(=O)CSc1nc2cc(N(C)C)ccc2[nH]1 |  |
| 87 | COC(=O)c1ccccc1NC(=O)CSc1nc2ccncc2[nH]1 |  |
| 1.9 | CCOC(=O)c1ccccc1NC(=O)CSc1nc2cc(OC)ccc2[nH]1 |  |
| 23 | O=C(/C=C/c1ccc(-c2ccccc2[N+](=O)[O-])o1)c1ccccc1 | IC50 (PRMT5/MEP50 complex [2]): 169 µM |
| 0.53 | CCCOc1ccc2[nH]c(SCC(=O)Nc3ccccc3C(=O)OC)nc2c1 |  |
| 26 | Cc1ccc(OCc2nnc3sc(-c4cccnc4)nn23)cc1 | IC50 (PRMT5/MEP50 complex [2]): > 200 µM |
| 52 | COC(=O)c1cccc(NC(=O)CSc2nc3cc(OC)ccc3[nH]2)c1 |  |
|  | COC(=O)c1ccccc1NC(=O)CSc1nc2cc(OC)ccc2[nH]1 | Activity (HUVEC): Non-Toxic; EC50 (MV4-11 [3]): 6.53 µM; EC50 (JeKo-1): 15 to 70 µM; EC50 (Z-138): 15 to 70 µM; Activity [4]: Non-Toxic; EC50 (MV4-11 [5]): 80.7 µM; EC50 (MV4-11 [6]): 25.7 µM; inhibition [7]: Dose-dependent effect; inhibition [8]: Active; inhibition [9]: Active; EC50 (KOPN-8): 15 to 70 µM |
| 0.83 | COC(=O)c1ccccc1NC(=O)CSc1nc2cc([N+](=O)[O-])ccc2[nH]1 |  |
| 40 | COC(=O)c1ccccc1NC(=O)CSc1nc2cc(N)ccc2[nH]1 |  |
| 27 | Clc1ccc(CNCC2CCNCC2)cc1Cl |  |
| 0.5 | COC(=O)c1ccccc1NC(=O)CSc1nc2cc(Cl)ccc2[nH]1 |  |
| 8.4 | COC(=O)c1ccccc1NC(=O)CSc1nc2nc(OC)ccc2[nH]1 |  |

| IC50 (PRMT5/MEP50 complex [1]) [µM] | Structure (SMILES) | further results |
| --- | --- | --- |
| > 100 | COC(=O)c1ccccc1NC(=O)CSc1nc2c(Cl)cccc2[nH]1 |  |
| > 100 | COC(=O)c1ccc(NC(=O)CSc2nc3cc(OC)ccc3[nH]2)cc1 |  |
| 1.6 | CNc1ccc2[nH]c(SCC(=O)Nc3ccccc3C(=O)OC)nc2c1 |  |
| 33 | COc1ccc2[nH]c(SCC(=O)Nc3ccccc3)nc2c1 |  |
| 3.3 | COC(=O)c1ccccc1NC(=O)CSc1nc2cc(F)ccc2[nH]1 |  |
| 0.35 | CCOc1ccc2[nH]c(SCC(=O)Nc3ccccc3C(=O)OC)nc2c1 |  |
| > 200 | COc1ccc2[nH]c(SCC(=O)Nc3ccccc3C(=O)N(C)C)nc2c1 |  |
| > 100 | COc1ccc2[nH]c(SCC(=O)Nc3ccccc3C(=O)O)nc2c1 |  |
| 2.4 | COC(=O)c1ccncc1NC(=O)CSc1nc2cc(OC)ccc2[nH]1 |  |
| 1.4 | COC(=O)c1ccccc1NC(=O)CSc1nc2cc(C)ccc2[nH]1 |  |
| 8.1 | COC(=O)c1ccccc1NC(=O)CSc1nc2ccccc2[nH]1 | IC50 (PRMT5/MEP50 complex [2]): 24 µM |
|  | O=C(NC[C@H](O)CN1CCc2ccccc2C1)c1cc(NC2COC2)ncn1 | inhibition [10]: Active; inhibition [11]: Active |
| 19 | COc1ccc2[nH]c(SCC(=O)Nc3ccccc3OC)nc2c1 |  |
| 2.9 | COc1ccc2[nH]c(SCC(=O)Nc3ccccc3C(C)=O)nc2c1 |  |
| 25 | COc1ccc2[nH]c(SCC(=O)Nc3ccccc3N(C)C)nc2c1 |  |
| 2.8 | COC(=O)c1ccccc1NC(=O)CSc1nc2cc(OC(C)C)ccc2[nH]1 |  |
| > 100 | COC(=O)c1ccccc1NC(=O)CSc1nc2c(OC)cccc2[nH]1 |  |
| > 100 | COC(=O)c1ccccc1NC(=O)CSc1nc2cc(O)ccc2[nH]1 |  |
| 0.34 | COC(=O)c1ccccc1NC(=O)CSc1nc2cc(Br)ccc2[nH]1 |  |
